From PubChem
CHT block: inhibitors of human choline transporter CHT | AID 488975 | Q9GZV3 | CHT-expressing cells, membrane potential dye, choline response; hits give low values | B-score at 10 µM | 0.86% of 310,000 active;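 active = B-score over 3 SD under the library average, and starting fluorescence ratio not unusually high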;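 note: choline stimulus applied at its EC90 after an EC20 pre-addition; B-score computed on integrated fluorescence ratio after choline addition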
Target sequence (Q9GZV3 whole entry, looked up): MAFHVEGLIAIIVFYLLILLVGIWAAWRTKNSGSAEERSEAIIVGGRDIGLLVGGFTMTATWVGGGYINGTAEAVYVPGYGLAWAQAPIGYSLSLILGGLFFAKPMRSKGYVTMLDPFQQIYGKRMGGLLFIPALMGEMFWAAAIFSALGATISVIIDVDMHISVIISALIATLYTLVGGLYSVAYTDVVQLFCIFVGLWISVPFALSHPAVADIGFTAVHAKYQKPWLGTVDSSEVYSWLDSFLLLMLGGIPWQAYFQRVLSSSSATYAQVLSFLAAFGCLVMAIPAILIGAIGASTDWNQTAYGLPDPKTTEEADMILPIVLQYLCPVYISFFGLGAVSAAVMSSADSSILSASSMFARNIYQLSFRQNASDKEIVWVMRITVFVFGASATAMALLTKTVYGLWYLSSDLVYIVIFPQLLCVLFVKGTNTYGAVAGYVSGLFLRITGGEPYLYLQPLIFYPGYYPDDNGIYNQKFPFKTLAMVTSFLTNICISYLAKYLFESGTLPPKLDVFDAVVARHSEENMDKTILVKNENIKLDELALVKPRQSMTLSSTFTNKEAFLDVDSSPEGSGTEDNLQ
T cell modulator: modulates CD8 T cell binding to vesicles; 2C CD8+ T cell-vesicle binding, flow cytometry; hits give low values; response (vesicle binding), % at 7 µM; 0.068% of 330,000 active;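 active = response, share of CD8 T cells binding vesicles, and their 90th percentile fluorescence all below set limits, cut at about 80% in these data, passing the limit was not always enough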;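 note: values below 100% mean blocked vesicle binding to the CD8+ T cells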
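Assay system: 2C TCR transgenic mouse naive CD8+ T cells, MACS-purified | Read-out: CD8+ gate FL2 mean fluorescence as % of same-row positive control | Signal: High-throughput flow cytometry with anti-B7-1 and anti-CD8 staining | Timing: Binding step 1.5 h, 37 °C, antibody labelling 20 min, ice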
VLA-4 inh: inhibition in a human VLA-4 binding assay; P13612; VLA-4 expressing cells, ligand binding flow cytometry; inhibition, % (about 7 µM as worked out from the volumes in the protocol); 0.2% of 330,000 active; AID 2557; in the data active = inhibition above about 50%
CHT allo act: allosteric activators of human choline transporter CHT | B-score at 10 µM | CHT-expressing cells, membrane potential dye, choline EC20; hits give high values; LV-AA mutant CHT in HEK293 cells | 0.49% of 310,000 active | Q9GZV3;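 active = initial fluorescence not abnormally high and integrated response B-score, plate-corrected, over 3 SD above library mean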
VLA-4 allo CP: human VLA-4 allosteric modulation in cherry picked compounds. 2% of 1,300 active. inhibition, % at 6.7 µM. shares compounds with VLA-4 inh. U937 cells, HUTS-21 LIBS mAb binding, flow cytometry; LDV ligand present at threefold Kd; in the data active = inhibition above about 40%
CHT block conf: confirmation of human choline transporter CHT inhibitors. CHT-expressing cells, choline membrane potential dye; LV-to-AA substituted CHT, HEK293 cells. 70% of 2,400 active. CHT activity remaining % of control (hits give low values), % at 10 µM. shares compounds with CHT block;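 active = choline transporter activity left, mean of duplicates at 10 µM, below buffer-only control mean minus 3 SD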;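 note: depolarization triggered by choline at its EC90 following an EC20 pre-addition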
HEK293 MPD ctr: counter-screen for CHT inhibitors: effect in parental HEK293 cells. shares compounds with CHT block. 4% of 2,400 active. membrane potential dye, choline response; active = decrease or increase beyond buffer ±3SD. membrane potential ratio readout (active if shifted either direction beyond buffer ±3SD; no single direction) at 10 µM;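 note: parental cells lack the transporter so any hit is non-specific; ratio is peak minus trough fluorescence over baseline after EC90 choline challenge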
Each line names hits and unclear results; the compound was inactive in the other large screens (follow-up assays come after a bar, where shown). Sampled rows, rich in hits. Any-hit rate of the full collection: about 1.5%.

Cc1ccc(N)c(C(=O)c2ccc(Br)cc2)c1	CHT block -5.1 | CHT block conf inactive | HEK293 MPD ctr inactive
Cc1nnc2ccc(-c3cccc(C(F)(F)F)c3)nn12	VLA-4 inh 63 | VLA-4 allo CP inactive
COc1ccc(/C=C2\C(=O)NC(=S)N(C)C2=O)cc1C	none
CCCC12CN3CC(CCC)(CN(C1)C3c1ccccn1)C2=O (stereo unspecified)	none
C=C1C[C@@H]2[C@H](CC[C@]3(C)C(=O)CC[C@@H]23)[C@@]2(C)C=CC(=O)C=C12	none
Cc1ccc2c(c1)[C@@H]1CN(C)CC[C@@H]1N2C(=O)Nc1cccc(C(F)(F)F)c1	CHT block -7.2 | CHT block conf 26% | HEK293 MPD ctr inactive
CCOc1cc(C=C2C(=O)NC(=O)NC2=O)ccc1OS(=O)(=O)c1ccccc1	CHT block -7.3 | CHT block conf 36% | HEK293 MPD ctr inactive
CN1C(=O)C(=Cc2coc3ccccc3c2=O)C(=O)N(C)C1=O	none
Cc1ccc2c(c1)C1CN(C)CCC1N2C(=O)c1cn(-c2ccccc2)nc1-c1ccccc1 (stereo unspecified)	none
Cc1nn(Cc2ccccc2)c(C)c1C(=O)OCC(=O)NC1CCS(=O)(=O)C1 (stereo unspecified)	none
CC1(C)C(C(=O)N2CCN(c3ccc(Cl)cc3)CC2)C1(C)C	none (no result: T cell modulator)
NC(Cc1ccccc1)c1nc(-c2ccccc2)no1 (stereo unspecified)	none
CC1(C)C[C@H]2C=C(C=O)[C@]3(C=O)C[C@]3(C)[C@H]2C1	VLA-4 inh 65 | VLA-4 allo CP 48
COc1cc(C=C2C(=O)NC(=O)NC2=O)ccc1OS(=O)(=O)c1ccccc1[N+](=O)[O-]	CHT block -5.3 | CHT block conf 55% | HEK293 MPD ctr inactive
O=C(COc1ccc(Cl)cc1)N1CCN(Cc2ccc([N+](=O)[O-])cc2)CC1	CHT block -5.1 | CHT block conf inactive | HEK293 MPD ctr inactive
Cc1ccc2c(c1)C1CN(C)CCC1N2C(=O)Nc1cccc(C(F)(F)F)c1 (stereo unspecified)	CHT block -5.4 | CHT block conf 23% | HEK293 MPD ctr inactive
COC(=O)C1CN(C#N)N(c2ccc(Cl)cc2)C12c1ccccc1-c1ccccc12 (stereo unspecified)	VLA-4 inh 62 | VLA-4 allo CP 53
COc1cccc(C2CC3C(=O)C=CC2N3Cc2ccccc2)c1 (stereo unspecified)	CHT block -5.3 | CHT block conf -59% | HEK293 MPD ctr -40
CCCNc1nc(OC)nc(N2CC3CC(C2)c2cccc(=O)n2C3)n1 (stereo unspecified)	none
CC1Oc2cc3c(-c4c(O)cc(O)c5c(O)c6c(cc45)OC(C)C(C)C6=O)c(O)cc(O)c3c(O)c2C(=O)C1C (stereo unspecified)	none
Oc1ccc(CC2CC3CCN2CC3)cc1O (stereo unspecified)	CHT block -16 | CHT block conf 13% | HEK293 MPD ctr inactive
O=C1NC(=O)C(=Cc2coc3ccc(O)cc3c2=O)C(=O)N1	CHT block -6.3 | CHT block conf 60% | HEK293 MPD ctr inactive
Cc1ccc2c(c1)C1CN(C)CCC1N2C(=O)CCCN1C(=O)c2cccc3cccc(c23)C1=O (stereo unspecified)	CHT block -5.9 | CHT block conf 50% | HEK293 MPD ctr inactive
Cc1ccc2c(c1)C1CN(C)CCC1N2C(=O)c1cccnc1Cl (stereo unspecified)	none
O=C1NC(=O)C(=Cc2ccc(OCCOc3ccc([N+](=O)[O-])cc3)cc2)C(=O)N1	none
Cc1ccsc1/C=C1\C(=O)NC(=S)N(C)C1=O	none | VLA-4 allo CP inactive
COc1ccc(OCC(=O)N2CCN(Cc3nc4cc([N+](=O)[O-])ccc4n3C)CC2)cc1	none
Cc1nc2ccccc2c(=O)n1-c1cccc(C(F)(F)F)c1	none
